Experimental data pooled from the literature.
Protocols differ between the studies behind these lines.
Target: Tyrosine-protein kinase TXK (TXK, Homo sapiens, UniProt P42681)
One construct used (P42681 1-527): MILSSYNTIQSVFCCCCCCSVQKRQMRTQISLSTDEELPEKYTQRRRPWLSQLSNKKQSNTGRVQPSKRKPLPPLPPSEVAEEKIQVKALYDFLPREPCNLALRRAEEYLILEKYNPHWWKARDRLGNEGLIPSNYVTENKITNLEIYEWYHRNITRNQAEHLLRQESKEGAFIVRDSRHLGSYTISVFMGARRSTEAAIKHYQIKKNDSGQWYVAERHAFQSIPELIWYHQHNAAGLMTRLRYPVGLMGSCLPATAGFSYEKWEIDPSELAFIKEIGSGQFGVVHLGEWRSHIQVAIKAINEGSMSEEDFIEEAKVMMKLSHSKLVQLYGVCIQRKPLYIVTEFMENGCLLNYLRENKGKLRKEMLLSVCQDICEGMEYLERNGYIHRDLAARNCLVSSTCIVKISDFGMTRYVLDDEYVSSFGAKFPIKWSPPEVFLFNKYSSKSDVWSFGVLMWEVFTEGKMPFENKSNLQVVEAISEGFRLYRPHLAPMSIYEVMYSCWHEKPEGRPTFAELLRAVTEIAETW

`CCS(=O)(=O)c1cc2cc(C[C@](O)(CC(C)(C)c3ccc(F)cc3C(N)=O)C(F)(F)F)[nH]c2cn1` has a remaining binding of 90% (cell-free assay; competition with immobilised ligand; 1 µM).
`CCCS(=O)(=O)Nc1ccc(F)c(C(=O)c2c[nH]c3ncc(-c4ccc(Cl)cc4)cc23)c1F` gave an inhibition of under 10% (enzyme activity; inhibitor; 1 µM).
For `CS(=O)(=O)CCNCc1ccc(-c2ccc3ncnc(Nc4ccc(OCc5cccc(F)c5)c(Cl)c4)c3c2)o1`, the remaining signal was 110% (cell-free assay; 0.5 µM).
`O=C(Nc1cnn(-c2csc(C(=O)NC3COC3)c2)c1)Nc1c(F)cccc1Cl` has a remaining activity of 90.8% (enzyme activity; inhibitor; 5 µM).
`COc1cc(-c2cn(C3CCc4ccccc4N(CC(F)(F)F)C3=O)nn2)ccc1-n1ccc(C)n1` (stereo not drawn) gave a remaining binding of 84% (binding; competition with immobilised ligand; 1 µM).
With `COc1cc2ncnc(Nc3ccc(Oc4ccccc4)c(C)c3C)c2cc1OC` the inhibition was 2% (enzyme activity; inhibitor; 1 µM).
With `CC/C(=N\NC(=O)NCc1cccc(O)c1)c1ccc(O)c(C)c1O` the inhibition was -0.3% (enzyme activity; inhibitor; 0.1 µM).
With `CCCCN(CCCC)C(=O)CN1C[C@@H](c2cc(OC)c3c(c2)OCO3)[C@H](C(=O)O)[C@H]1CC(C)(C)CCC` the remaining binding was 100% (cell-free assay; competition with immobilised ligand; 1 µM).
The remaining signal of `O=C1Nc2ccc(Cl)cc2C1=Cc1cc(Cl)c(O)c(Cl)c1` is reported as 86.6% (cell-free assay; 0.5 µM).
The activity vs control of `c1nc2c(Nc3ccc4c(c3)OCCO4)nc(Nc3ccc4c(c3)OCCO4)nc2[nH]1` is reported as 8% (enzyme activity; inhibitor; 10 µM).
`O=C(NCc1ncc(C(F)(F)F)cc1Cl)c1ccc2c(c1)C1(CCS(=O)(=O)CC1)[C@@H](C1CC1)N2S(=O)(=O)c1ccc(F)cc1` has a remaining binding of 83% (binding; competition with immobilised ligand; 1 µM).
`CC(C)(O)[C@H]1CC[C@H](Nc2ccc3ncc(-c4cccc(C(F)(F)F)c4)n3n2)CC1` has a remaining activity of 62.6% (enzyme activity; inhibitor; 1 µM).
The inhibition of `COc1cc2nccc(Oc3ccc(NC(=O)c4c5n(n(-c6ccc(F)cc6)c4=O)CCCC5)cc3)c2cc1OC` is reported as -2% (enzyme activity; inhibitor; 0.1 µM).
With `CCCOc1ccc(OC)c(F)c1C(=O)c1ccc(C(=O)N[C@@H]2CNC[C@H]2NC(=O)c2ccc3[nH]ncc3c2)cc1` the remaining activity was 64% (enzyme activity; inhibitor; 10 µM).
`CC(C)(C)c1nc(-c2cccc(NS(=O)(=O)c3c(F)cccc3F)c2F)c(-c2ccnc(N)n2)s1` gave a remaining activity of 88% (enzyme activity; inhibitor; radiometric; 1 µM).
For `COc1cc(Cl)c(C(=O)N[C@@H](CN[C@H]2CC[C@@H](N)CC2)Cc2ccc(C#N)cc2)cc1-c1ccc(CN[C@H](C)c2ccc(C)cc2)o1`, the remaining activity was 88% (enzyme activity; inhibitor; 1 µM).
The remaining binding of `CCOC(=O)c1cc2cc(-c3cc(C(=O)NCc4ccc(C(=O)O)cc4)nn3C)ccc2[nH]1` is reported as 90% (binding; competition with immobilised ligand; 0.1 µM).
`CCOc1cc(-c2nncn2C)ccc1Nc1ncc2cc(C)nc(NCC(C)(C)C)c2n1` has an inhibition of under 15% (enzyme activity; inhibitor; FRET; 1 µM).
